One molecule from article PMC4981499 (Nature, 2014) can be followed below.

Each structure is given as a SMILES string. Values after ≈ are worked out from the molar mass of the structure shown.

Experiment [1] relates to NDM-1-positive K. pneumoniae N11-2218. Put plainly: Mouse systemic infection, organ bacterial load. Format: in vivo, CD1 mice. The conditions noted are these: s.c., spleen burden 48 h after infection. Put shortly: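 Female CD1 mice, 7–9 weeks, infected i.p. with 2×10⁶ cfu K. pneumoniae N11-2218. Treated s.c. 30 minutes post infection with test compound, meropenem, their combination, or PBS. Euthanized at 48 h; spleen and liver were homogenized in PBS, serially diluted and plated on Brilliant Green agar for cfu counts.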

In another experiment the test system is E. coli BW25113. Put plainly: MIC. Format: cell-based. The settings on record: Escherichia coli. Put shortly: (§1)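 Checkerboard microdilution with 8 concentrations each of meropenem and test compound in serial ½ dilutions, run in duplicate, and the mean was used. MIC was the lowest concentration with no growth. Each FIC was the concentration in the presence of the co-compound in a no-growth well divided by that compound's MIC; the FIC index is the sum of the two FICs.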

The test system of the next experiment is K. pneumoniae N11-2218. Description: MIC. Format: cell-based. The conditions noted are these: meropenem alone; K. pneumoniae N11-2218 (CRE). Put shortly: as §1
Experiment [2] has as its system NDM-1-positive K. pneumoniae N11-2218. Put plainly: Mouse lethal systemic infection, survival. It counts as in vivo, CD1 mice. The settings on record: meropenem (10 mg/kg) alone or AMA (30 mg/kg) alone, single s.c. dose. The method, boiled down:
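Female CD1 mice, 7–9 weeks, randomized 5 per cage. Infected i.p. with 5×10⁷ cfu K. pneumoniae N11-2218. A single s.c. dose was given 30 minutes post infection: meropenem 10 mg/kg, test compound 30 mg/kg, their combination, or PBS. Mice were monitored for endpoint until day 4. Preparation, infection and processing were done by two independent investigators for blinding.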

A word on the MIC: it is the lowest concentration found to suppress growth. A low value points to a more susceptible organism. On to `C[C@@H](O)[C@H]1C(=O)N2C(C(=O)O)=C(S[C@@H]3CN[C@H](C(=O)N(C)C)C3)[C@H](C)[C@H]12` [meropenem], for which the “Response of infection to meropenem monotherapy” value in experiment [1] is recorded as “resistant to meropenem monotherapy at doses below 50 mg/kg”. Further, the MIC was 0.008 to 0.016 µg/mL (≈ 0.0209 to 0.0417 µM) against E. coli BW25113 and 32 µg/mL (≈ 83.4 µM) with K. pneumoniae N11-2218. Also, in experiment [2], the “Prevention of lethal infection by monotherapy” value is “unable to prevent lethal infection”.
